Source: ChEMBL document CHEMBL1124598, “Benzofuro[2,3-c]pyridin-6-ols: synthesis, affinity for opioid-receptor subtypes, and antinociceptive activity” (J Med Chem, 1989)

Test system: Mus musculus
Assay: Analgesic activity 30 min after subcutaneous administration in mouse by using PQW test
Format: functional
Conditions: sc, 0.5 h
Summary of the method: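 Male CF-1 mice (18-23 g), ten per dose; compound given sc, then 30 min later phenylquinone 3.75 mg/kg in 5% aqueous ethanol ip. Mice observed 10 min in free-moving cages for abdominal stretching. ED50 determined with 95% confidence limits.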

SMILES	ED50 [µmol/kg]
CC[C@@]12CCN(CC3CCCO3)C[C@@H]1Oc1ccc(O)cc12 (some centres undefined)	0.005
CCCN1CC[C@@]2(CC)c3cc(O)ccc3O[C@H]2C1	0.0051
CC[C@@]12CCN(CC3CCCC3)C[C@@H]1Oc1ccc(O)cc12	0.0521
CC[C@@]12CCN(CC3CCC3)C[C@@H]1Oc1ccc(O)cc12	0.00145
CC[C@@]12CCN(Cc3ccco3)C[C@@H]1Oc1ccc(O)cc12	0.0908
CC[C@@]12CCN(CCc3ccccc3)C[C@@H]1Oc1ccc(O)cc12	0.00037
CC[C@@]12CCN(C)C[C@@H]1Oc1ccc(O)cc12	0.005
CC[C@@]12CCN(Cc3ccoc3)C[C@@H]1Oc1ccc(O)cc12	0.0512
CC[C@@]12CCN(CC3CC3)C[C@@H]1Oc1ccc(O)cc12	0.00119
